Our source for the IC50, inhibition and Activity values is ChEMBL document CHEMBL5661979, “Pharmacological inhibition of BMK1 suppresses tumor growth through promyelocytic leukemia protein” (Cancer Cell, 2010).

The target of data set [1] is Tyrosine-protein kinase Fer (Homo sapiens, UniProt P16591). Nature of the data set: Inhibition of FER in human HeLa cells lysate pre incubated for 15 mins followed by ATP acyl phosphate probe addition and measured after 10 mins by LC-MS/MS analysis. Format: subcellular.
The target of data set [2] is Serine/threonine-protein kinase 4 (Homo sapiens, UniProt Q13043). Nature of the data set: Inhibition of MST1 in human HeLa cells lysate pre incubated for 15 mins followed by ATP acyl phosphate probe addition and measured after 10 mins by LC-MS/MS analysis. Format: subcellular.
In data set [3] the target is T1, Serine/threonine-protein kinase Sgk3 (Homo sapiens, UniProt Q96BR1).
T1 sequence (Q96BR1 whole entry): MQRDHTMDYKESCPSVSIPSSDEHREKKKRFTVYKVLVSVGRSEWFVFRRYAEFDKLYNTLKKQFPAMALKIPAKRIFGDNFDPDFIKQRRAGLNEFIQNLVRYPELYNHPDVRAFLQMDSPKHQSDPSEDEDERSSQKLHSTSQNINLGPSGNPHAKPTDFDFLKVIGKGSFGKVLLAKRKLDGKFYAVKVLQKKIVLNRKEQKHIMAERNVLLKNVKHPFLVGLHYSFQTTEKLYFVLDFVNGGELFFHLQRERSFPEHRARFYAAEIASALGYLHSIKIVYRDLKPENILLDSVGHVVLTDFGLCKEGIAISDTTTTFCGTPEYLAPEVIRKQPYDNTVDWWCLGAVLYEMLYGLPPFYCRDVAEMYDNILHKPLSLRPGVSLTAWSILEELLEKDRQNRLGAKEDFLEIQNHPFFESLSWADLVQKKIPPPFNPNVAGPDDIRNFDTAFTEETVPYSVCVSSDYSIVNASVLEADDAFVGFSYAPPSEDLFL
Nature of the data set: Inhibition of SGK3 K1 site in human HeLa cells lysate pre incubated for 15 mins followed by ATP acyl phosphate probe addition and measured after 10 mins by LC-MS/MS analysis. Format: subcellular.

For data set [4], the target named is Cyclin-dependent kinase 16 (Homo sapiens, UniProt Q00536). In words: Inhibition of PCTAIRE1 in human HeLa cells lysate pre incubated for 15 mins followed by ADP acyl phosphate probe addition and measured after 10 mins by LC-MS/MS analysis. Format: subcellular.
Data set [5] deals with Serine/threonine-protein kinase 38-like (Homo sapiens, UniProt Q9Y2H1). In words: Inhibition of NDR2 in human HeLa cells lysate at 10 uM pre incubated for 15 mins followed by ADP acyl phosphate probe addition and measured after 10 mins by LC-MS/MS analysis relative to control. In kind it is subcellular. As to conditions: time 25.0 min.
Data set [6] deals with Serine/threonine-protein kinase/endoribonuclease IRE1 (Homo sapiens, UniProt O75460). Nature of the data set: Inhibition of IRE1 in human HeLa cells lysate at 10 uM pre incubated for 15 mins followed by ADP acyl phosphate probe addition and measured after 10 mins by LC-MS/MS analysis relative to control. As to conditions: time 25.0 min. Format: subcellular.
A short description of data set [7]: Inhibition of PRKX/PRKY in human HeLa cells lysate at 10 uM pre incubated for 15 mins followed by ADP acyl phosphate probe addition and measured after 10 mins by LC-MS/MS analysis relative to control. As to conditions: 25 min, condition cancer.
The target of data set [8] is T2, Serine/threonine-protein kinase 3 (Homo sapiens) (UniProt Q13188).
T2 sequence (whole entry): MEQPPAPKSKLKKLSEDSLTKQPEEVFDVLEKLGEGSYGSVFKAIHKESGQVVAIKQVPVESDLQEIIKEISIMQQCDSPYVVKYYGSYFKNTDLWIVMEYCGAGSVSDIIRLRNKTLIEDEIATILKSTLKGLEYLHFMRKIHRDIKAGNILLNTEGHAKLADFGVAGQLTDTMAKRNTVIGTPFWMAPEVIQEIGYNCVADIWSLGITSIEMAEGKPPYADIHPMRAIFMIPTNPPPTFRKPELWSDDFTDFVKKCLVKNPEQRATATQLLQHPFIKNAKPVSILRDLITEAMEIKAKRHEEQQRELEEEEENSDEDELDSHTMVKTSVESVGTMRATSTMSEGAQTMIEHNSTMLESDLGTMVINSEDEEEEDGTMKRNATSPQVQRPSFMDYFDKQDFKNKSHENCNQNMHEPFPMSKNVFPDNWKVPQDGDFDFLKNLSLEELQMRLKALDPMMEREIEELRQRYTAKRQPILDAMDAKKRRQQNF
Nature of the data set: Inhibition of MST2 in human HeLa cells lysate at 2 uM pre incubated for 15 mins followed by ADP acyl phosphate probe addition and measured after 10 mins by LC-MS/MS analysis relative to control. Format: subcellular. The following applies: time 25.0 min.

Data set [9] has as its target Casein kinase I isoform alpha (Homo sapiens, UniProt P48729). Nature of the data set: Inhibition of CK1alpha in human HeLa cells lysate at 50 uM pre incubated for 15 mins followed by ATP acyl phosphate probe addition and measured after 10 mins by LC-MS/MS analysis relative to control. The following applies: time 25.0 min. In kind it is subcellular.
Data set [10] addresses Tyrosine-protein kinase Lyn (Homo sapiens, UniProt P07948). In words: Inhibition of LYN in human HeLa cells lysate at 50 uM pre incubated for 15 mins followed by ATP acyl phosphate probe addition and measured after 10 mins by LC-MS/MS analysis relative to control. Format: subcellular. The following applies: time 25.0 min.
Data set [11] deals with Tyrosine-protein kinase ABL (Homo sapiens, UniProt P00519+P42684). In words: Inhibition of ABL1/2 in human HeLa cells lysate at 10 uM pre incubated for 15 mins followed by ATP acyl phosphate probe addition and measured after 10 mins by LC-MS/MS analysis relative to control. Format: subcellular. The following applies: time 25.0 min. Summed up: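 HeLa cell lysates (5 mg/mL total protein) were preincubated with inhibitor at 0, 0.8, 2, 10 or 50 μM for 15 min. ATP or ADP acylphosphate probe was then added (5 μM final) for 10 min, and reactions were stopped with urea. Up to four fragment ions per kinase probe-peptide were quantified by targeted MS. % inhibition was taken relative to untreated lysate. Run in duplicate.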

Data set [12] addresses Ribosomal protein S6 kinase beta-1 (Homo sapiens, UniProt P23443). In words: Inhibition of P70S6K in human HeLa cells lysate at 10 uM pre incubated for 15 mins followed by ATP acyl phosphate probe addition and measured after 10 mins by LC-MS/MS analysis relative to control. Format: subcellular. The following applies: time 25.0 min.
Data set [13] addresses Mitogen-activated protein kinase kinase kinase 5 (Homo sapiens) (UniProt Q99683). In words: Inhibition of MAP3K5 in human HeLa cells lysate at 10 uM pre incubated for 15 mins followed by ATP acyl phosphate probe addition and measured after 10 mins by LC-MS/MS analysis relative to control. The following applies: time 25.0 min. Format: subcellular.
Another data set deals with Wee1-like protein kinase (Homo sapiens, UniProt P30291). Nature of the data set: Inhibition of Wee1 in human HeLa cells lysate at 2 uM pre incubated for 15 mins followed by ATP acyl phosphate probe addition and measured after 10 mins by LC-MS/MS analysis relative to control. In kind it is subcellular. As to conditions: time 25.0 min.
In data set [14] the target is Rho-associated protein kinase (Homo sapiens, UniProt O75116+Q13464). In words: Inhibition of ROCK1/2 in human HeLa cells lysate at 2 uM pre incubated for 15 mins followed by ATP acyl phosphate probe addition and measured after 10 mins by LC-MS/MS analysis relative to control. The following applies: time 25.0 min. Format: subcellular.
A short description of data set [15]: Toxicity in C57Bl/6 mouse assessed as effect on locomotor activity at 50 mg/kg, ip for 14 days. Format: organism-based. As to conditions: in vivo, 336 h, time 14 day.
Data set [16] is described as follows: Toxicity in C57Bl/6 mouse assessed as effect on albumin level at 50 mg/kg, ip for 14 days (reference value: 3 g/dl). In kind it is organism-based. As to conditions: in vivo, 336 h, time 14 day.

In general, IC50 refers to the concentration that gives 50% inhibition. A lower IC50 goes with higher potency. The inhibition is the relative decrease from the control value, in per cent.

Chain of Tyrosine-protein kinase Fer (P16591 whole entry): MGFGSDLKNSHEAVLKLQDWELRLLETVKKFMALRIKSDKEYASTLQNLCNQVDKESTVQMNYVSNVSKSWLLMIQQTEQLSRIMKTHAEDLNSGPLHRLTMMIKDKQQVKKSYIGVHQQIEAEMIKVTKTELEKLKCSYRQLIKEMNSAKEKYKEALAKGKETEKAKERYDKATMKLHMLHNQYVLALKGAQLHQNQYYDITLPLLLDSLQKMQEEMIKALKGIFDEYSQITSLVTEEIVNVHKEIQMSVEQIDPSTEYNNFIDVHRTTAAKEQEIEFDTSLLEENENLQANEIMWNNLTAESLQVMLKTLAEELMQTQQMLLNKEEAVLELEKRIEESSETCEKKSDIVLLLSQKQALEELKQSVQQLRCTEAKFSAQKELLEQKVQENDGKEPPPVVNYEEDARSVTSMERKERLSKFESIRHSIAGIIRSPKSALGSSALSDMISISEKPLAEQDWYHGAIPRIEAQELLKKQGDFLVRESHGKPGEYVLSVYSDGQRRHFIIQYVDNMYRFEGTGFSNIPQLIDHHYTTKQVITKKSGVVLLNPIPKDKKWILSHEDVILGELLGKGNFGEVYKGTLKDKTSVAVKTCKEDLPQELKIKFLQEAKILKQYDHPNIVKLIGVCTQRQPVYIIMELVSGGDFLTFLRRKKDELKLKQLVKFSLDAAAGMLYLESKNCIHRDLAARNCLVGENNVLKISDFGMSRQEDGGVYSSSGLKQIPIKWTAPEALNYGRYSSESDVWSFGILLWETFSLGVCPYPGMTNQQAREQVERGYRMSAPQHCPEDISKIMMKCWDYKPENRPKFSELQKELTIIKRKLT
Chain of Ribosomal protein S6 kinase beta-1 (P23443 whole entry, looked up): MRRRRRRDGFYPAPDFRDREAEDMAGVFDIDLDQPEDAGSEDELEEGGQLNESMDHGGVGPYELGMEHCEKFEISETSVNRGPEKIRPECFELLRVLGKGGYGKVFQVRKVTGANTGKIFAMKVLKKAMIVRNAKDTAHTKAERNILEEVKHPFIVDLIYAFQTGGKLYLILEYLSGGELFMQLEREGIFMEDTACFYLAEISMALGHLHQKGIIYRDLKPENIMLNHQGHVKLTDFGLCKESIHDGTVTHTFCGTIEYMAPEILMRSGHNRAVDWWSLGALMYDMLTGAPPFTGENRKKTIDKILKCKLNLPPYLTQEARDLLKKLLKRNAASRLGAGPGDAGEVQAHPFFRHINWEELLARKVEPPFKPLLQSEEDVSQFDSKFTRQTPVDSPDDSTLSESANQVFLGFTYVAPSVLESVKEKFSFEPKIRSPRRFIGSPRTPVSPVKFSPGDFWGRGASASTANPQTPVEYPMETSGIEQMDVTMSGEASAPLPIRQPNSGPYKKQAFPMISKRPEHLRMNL
Chain of Rho-associated protein kinase (O75116 whole entry, looked up): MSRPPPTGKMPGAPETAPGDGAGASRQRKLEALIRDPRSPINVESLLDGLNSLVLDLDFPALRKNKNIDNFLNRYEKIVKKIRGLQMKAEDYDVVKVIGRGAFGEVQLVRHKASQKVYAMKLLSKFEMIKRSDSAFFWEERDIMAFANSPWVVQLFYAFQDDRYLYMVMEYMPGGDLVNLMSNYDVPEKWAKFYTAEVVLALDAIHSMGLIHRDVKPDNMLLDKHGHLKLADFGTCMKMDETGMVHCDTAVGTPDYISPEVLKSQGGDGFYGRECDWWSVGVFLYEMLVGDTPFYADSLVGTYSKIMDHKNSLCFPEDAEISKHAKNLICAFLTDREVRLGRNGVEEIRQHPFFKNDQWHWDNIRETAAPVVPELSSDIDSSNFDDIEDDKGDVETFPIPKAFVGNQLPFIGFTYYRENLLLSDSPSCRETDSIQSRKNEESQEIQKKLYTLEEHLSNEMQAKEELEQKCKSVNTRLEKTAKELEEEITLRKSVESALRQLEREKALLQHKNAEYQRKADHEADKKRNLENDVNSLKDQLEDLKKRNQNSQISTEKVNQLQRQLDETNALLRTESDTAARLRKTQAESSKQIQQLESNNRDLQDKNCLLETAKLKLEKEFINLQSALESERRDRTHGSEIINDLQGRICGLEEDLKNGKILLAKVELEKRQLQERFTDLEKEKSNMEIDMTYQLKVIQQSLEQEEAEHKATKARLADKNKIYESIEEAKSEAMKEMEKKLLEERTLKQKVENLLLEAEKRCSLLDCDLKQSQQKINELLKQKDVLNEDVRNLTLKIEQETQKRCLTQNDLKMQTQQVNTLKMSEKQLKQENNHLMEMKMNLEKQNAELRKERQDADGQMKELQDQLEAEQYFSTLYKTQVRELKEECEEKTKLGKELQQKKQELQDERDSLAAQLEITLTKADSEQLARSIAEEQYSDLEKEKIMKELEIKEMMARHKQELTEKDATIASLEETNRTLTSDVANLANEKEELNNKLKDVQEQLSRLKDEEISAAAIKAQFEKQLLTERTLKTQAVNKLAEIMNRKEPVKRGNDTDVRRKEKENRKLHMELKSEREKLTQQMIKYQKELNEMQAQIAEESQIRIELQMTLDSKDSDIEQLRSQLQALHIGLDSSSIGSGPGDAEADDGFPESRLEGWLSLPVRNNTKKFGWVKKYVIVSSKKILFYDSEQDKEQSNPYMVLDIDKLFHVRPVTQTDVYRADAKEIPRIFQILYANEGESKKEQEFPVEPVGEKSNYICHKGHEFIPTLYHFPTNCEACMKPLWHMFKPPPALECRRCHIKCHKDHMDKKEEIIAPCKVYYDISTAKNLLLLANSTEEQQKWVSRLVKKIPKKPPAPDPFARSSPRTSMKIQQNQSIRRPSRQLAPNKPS
Chain of Rho-associated protein kinase (Q13464 whole entry, looked up): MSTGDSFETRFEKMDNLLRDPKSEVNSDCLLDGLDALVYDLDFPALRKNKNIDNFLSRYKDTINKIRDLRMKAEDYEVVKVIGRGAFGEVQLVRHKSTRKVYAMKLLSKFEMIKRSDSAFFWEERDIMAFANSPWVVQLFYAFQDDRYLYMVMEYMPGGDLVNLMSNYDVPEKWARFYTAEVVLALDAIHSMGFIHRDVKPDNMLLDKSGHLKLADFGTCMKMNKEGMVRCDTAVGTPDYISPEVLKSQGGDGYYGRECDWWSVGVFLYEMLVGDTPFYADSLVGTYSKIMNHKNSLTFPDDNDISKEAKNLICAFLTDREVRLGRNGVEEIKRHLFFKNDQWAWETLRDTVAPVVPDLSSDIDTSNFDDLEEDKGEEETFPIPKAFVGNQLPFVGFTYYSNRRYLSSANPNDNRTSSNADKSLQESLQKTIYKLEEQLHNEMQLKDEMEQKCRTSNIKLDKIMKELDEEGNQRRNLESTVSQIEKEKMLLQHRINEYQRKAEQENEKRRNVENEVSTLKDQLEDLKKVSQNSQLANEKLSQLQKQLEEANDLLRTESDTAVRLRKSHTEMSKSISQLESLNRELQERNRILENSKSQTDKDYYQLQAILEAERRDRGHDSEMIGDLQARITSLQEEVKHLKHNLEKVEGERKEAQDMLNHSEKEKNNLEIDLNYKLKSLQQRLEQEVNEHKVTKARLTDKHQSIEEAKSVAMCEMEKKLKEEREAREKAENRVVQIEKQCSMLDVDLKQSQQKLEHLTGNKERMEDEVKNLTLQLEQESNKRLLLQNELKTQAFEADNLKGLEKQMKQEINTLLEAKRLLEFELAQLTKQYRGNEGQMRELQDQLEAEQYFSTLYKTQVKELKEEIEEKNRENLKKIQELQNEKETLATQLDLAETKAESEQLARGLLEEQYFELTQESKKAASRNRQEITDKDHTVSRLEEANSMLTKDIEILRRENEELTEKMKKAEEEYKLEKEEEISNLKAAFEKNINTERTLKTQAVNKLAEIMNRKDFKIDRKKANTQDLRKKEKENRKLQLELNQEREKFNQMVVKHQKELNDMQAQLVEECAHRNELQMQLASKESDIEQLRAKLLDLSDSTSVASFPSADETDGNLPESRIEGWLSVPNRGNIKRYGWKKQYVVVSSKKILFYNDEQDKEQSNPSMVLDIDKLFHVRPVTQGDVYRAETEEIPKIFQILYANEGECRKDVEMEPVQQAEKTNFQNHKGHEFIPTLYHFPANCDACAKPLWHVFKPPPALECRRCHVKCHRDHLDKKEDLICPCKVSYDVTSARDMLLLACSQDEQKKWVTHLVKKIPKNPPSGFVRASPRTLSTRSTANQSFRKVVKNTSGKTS
Chain of Casein kinase I isoform alpha (P48729 2-337 limits assumed): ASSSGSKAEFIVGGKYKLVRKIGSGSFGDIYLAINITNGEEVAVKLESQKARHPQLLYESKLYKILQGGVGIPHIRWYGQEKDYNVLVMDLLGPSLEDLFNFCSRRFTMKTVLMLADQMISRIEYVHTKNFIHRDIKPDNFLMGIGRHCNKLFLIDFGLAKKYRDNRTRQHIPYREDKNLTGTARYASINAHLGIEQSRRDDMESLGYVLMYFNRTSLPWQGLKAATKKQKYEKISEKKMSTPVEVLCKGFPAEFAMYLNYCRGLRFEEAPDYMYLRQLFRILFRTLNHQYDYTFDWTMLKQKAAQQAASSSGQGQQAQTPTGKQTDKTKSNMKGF
Chain of Serine/threonine-protein kinase 4 (Q13043 whole entry): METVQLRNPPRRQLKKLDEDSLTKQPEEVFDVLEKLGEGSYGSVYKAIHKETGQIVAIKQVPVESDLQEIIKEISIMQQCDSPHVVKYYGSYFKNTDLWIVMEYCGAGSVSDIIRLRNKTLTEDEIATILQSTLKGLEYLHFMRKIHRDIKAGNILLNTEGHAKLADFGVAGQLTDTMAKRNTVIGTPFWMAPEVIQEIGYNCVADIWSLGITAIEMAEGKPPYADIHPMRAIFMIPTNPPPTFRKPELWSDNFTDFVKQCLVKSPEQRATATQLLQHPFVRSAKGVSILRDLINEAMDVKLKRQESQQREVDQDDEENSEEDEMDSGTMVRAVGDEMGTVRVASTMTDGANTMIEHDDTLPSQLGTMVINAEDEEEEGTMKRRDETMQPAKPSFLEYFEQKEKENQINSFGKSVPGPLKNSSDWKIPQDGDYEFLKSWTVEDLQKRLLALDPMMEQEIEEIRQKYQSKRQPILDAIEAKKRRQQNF

In the case of `CCOc1cc(N2CCC(O)CC2)ccc1Nc1ncc2c(n1)N(C)c1ccccc1C(=O)N2C`, the IC50 in data set [1], in data set [2], in data set [3] and in data set [4] was above 50 µM in each case. The inhibition in data set [5] is 15.9%; in data set [6], 15.6%; in data set [8], 26.2%; in data set [9], 0.1%; in [10], -5.2%; in [11], 1.7%. For the same molecule, the inhibition was -9.6% in data set [12], 12.5% in data set [13], -5.2% on Wee1-like protein kinase and 0.1% in data set [14]. Besides, the inhibition at 10 µM in data set [7] was -14.3%. For the same molecule, the figures for the Activity entry in [15] and in data set [16] were “Non-Toxic” and 3.3 g/dL, respectively.
